In ChEMBL document CHEMBL3259647, “Design, synthesis, and biological evaluation of potent dual agonists of nuclear and membrane bile acid receptors” (J Med Chem, 2014):
Activity calls are given as the source filed them. The rule behind the calls is not given here.

How the values were obtained:
HEK-293T = assay: Induction of cAMP production in GP-BAR1-deficient HEK293T cells at 10 uM by cAMP responsive element containing luciferase reporter gene assay; type: functional, cell-based; conditions: Homo sapiens
How it was run: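 Control transfection of HEK-293T with only the pGL4.29 CRE-luciferase and pGL4.70 Renilla vectors, without GP-BAR1. 24 h after transfection, cells exposed 18 h to 10 μM compound. Luciferase normalized to Renilla.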

[1] = target: T1, Bile acid receptor (Homo sapiens) (UniProt Q96RI1); assay: Antagonist activity at human FXR transfected in human HepG2 cells assessed as supression of CDCA-induced transcriptional activity at 50 uM by beta-galactosidase reporter gene assay; type: cell-based
T1 sequence (whole entry): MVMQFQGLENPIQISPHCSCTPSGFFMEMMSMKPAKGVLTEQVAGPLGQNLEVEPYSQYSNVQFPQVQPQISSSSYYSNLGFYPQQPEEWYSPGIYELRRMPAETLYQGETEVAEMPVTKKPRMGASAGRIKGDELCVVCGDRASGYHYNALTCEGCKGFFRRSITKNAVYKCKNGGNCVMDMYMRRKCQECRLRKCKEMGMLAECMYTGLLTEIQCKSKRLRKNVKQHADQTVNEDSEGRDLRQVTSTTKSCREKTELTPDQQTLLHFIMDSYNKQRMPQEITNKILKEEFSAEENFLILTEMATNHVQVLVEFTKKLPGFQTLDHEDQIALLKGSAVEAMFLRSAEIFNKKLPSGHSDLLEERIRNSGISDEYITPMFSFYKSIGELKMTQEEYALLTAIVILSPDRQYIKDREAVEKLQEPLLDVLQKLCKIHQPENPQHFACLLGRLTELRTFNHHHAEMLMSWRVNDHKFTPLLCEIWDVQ
How it was run: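 HepG2 cells (MEM with Earle's salts, 10% FBS, 37 °C; 5 × 10⁴ cells/well) transfected with pSG5-FXR, pSG5-RXR, pCMV-βgal and p(hsp27)-TK-LUC IR1 reporter. 24 h post-transfection, treated 18 h with 10 μM CDCA plus 50 μM compound. Luciferase in lysates normalized to β-galactosidase activity. Statistics versus CDCA alone.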

[2] = target: T2, G-protein coupled bile acid receptor 1 (Homo sapiens) (UniProt Q8TDU6); assay: Transactivation of human GP-BAR1 transfected in HEK293T cells assessed as induction of intracellular cAMP production at 10 uM after 18 hrs by cAMP responsive element containing luciferase reporter gene assay; type: functional, cell-based; conditions: HEK-293T
T2 sequence (whole entry): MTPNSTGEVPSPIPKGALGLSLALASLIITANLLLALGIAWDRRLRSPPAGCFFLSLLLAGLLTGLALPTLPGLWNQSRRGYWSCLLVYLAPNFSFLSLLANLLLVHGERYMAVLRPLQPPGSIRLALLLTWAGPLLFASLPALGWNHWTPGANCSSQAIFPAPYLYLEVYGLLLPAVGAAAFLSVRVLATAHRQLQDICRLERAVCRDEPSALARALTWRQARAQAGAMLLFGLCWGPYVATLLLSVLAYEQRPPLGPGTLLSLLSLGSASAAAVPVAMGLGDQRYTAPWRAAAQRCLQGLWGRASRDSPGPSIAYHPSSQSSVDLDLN
How it was run: (§1)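 HEK-293T co-transfected with human GP-BAR1 and a CRE-driven luciferase reporter. Stimulated 24 h post-transfection for 18 h at 10 μM. TLCA 10 μM as receptor-dependent reference; forskolin 10 μM as receptor-independent cAMP control. Luciferase normalized to Renilla; mean ± standard error.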

[3] = target: T3, G-protein coupled bile acid receptor 1 (Mus musculus) (UniProt Q80SS6); assay: Agonist activity at GP-BAR1 in mouse GLUTag cells assessed as increase in intracellular cAMP level; type: functional, cell-based
T3 sequence (whole entry): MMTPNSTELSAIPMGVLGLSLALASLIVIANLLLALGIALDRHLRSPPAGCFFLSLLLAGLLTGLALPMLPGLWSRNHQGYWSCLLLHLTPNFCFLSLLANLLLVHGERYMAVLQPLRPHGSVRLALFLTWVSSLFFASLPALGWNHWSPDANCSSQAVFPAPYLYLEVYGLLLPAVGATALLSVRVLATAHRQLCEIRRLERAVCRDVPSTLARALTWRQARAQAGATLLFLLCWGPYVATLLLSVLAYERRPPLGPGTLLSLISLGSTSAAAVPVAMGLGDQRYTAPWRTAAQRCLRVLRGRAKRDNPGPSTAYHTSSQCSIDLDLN
How it was run: (§2)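 GLUTag enteroendocrine cells measuring intracellular cAMP generation and GLP-1 released into supernatant. Values are the mean ± SE of four to five experiments; significance is versus untreated cells.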

[4] = target: T3, G-protein coupled bile acid receptor 1 (Mus musculus); assay: Agonist activity at GP-BAR1 in mouse GLUTag cells assessed as increase in GLP-1 release; type: cell-based; how it was run: as §2
[5] = target: T4, Bile acid receptor (Mus musculus) (UniProt Q60641); assay: Agonist activity at FXR in mouse primary hepatocytes assessed as upregulation of BESP mRNA expression; type: cell-based; conditions: Hepatocyte
T4 sequence (whole entry): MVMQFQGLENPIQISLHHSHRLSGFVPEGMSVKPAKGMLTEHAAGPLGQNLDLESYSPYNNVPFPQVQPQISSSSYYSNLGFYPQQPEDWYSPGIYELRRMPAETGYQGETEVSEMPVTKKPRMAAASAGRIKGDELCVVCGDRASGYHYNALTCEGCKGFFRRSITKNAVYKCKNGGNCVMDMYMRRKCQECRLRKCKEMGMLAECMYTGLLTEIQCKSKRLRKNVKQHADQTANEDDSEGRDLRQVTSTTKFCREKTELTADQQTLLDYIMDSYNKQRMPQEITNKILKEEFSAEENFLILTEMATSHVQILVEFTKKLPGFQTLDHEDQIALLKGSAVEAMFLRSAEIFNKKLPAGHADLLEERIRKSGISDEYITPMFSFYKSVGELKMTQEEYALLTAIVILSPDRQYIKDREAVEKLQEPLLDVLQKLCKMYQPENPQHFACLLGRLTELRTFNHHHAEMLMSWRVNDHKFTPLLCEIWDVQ
How it was run: (§3)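 Hepatocytes from wild-type or FXR−/− mice were analysed by real-time PCR for BSEP mRNA, as a measure of FXR-dependent target gene induction. Data are the mean SE of four experiments.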

[6] = target: T1, Bile acid receptor (Homo sapiens); assay: Transactivation of human FXR transfected in human HepG2 cells at 10 uM by beta-galactosidase reporter gene assay; type: cell-based
How it was run: (§4)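 HepG2 cells were grown at 37 °C in MEM with Earle's salts and 10% FBS, then plated at 5 × 10⁴ cells/well. They were transfected with pSG5-FXR, pSG5-RXR, pCMV-β-gal and the IR1 reporter p(hsp27)-TK-LUC, and stimulated 18 h starting 24 h post-transfection. Lines 2 and 3 give the test levels. CDCA 10 μM was the positive control. Luciferase was normalized to β-galactosidase.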

Hepatocyte = assay: Upregulation of BESP mRNA expression in mouse primary hepatocytes isolated from FXR deficient mouse; type: functional, cell-based; how it was run: as §3
[7] = target: T1, Bile acid receptor (Homo sapiens); assay: Transactivation of human FXR transfected in human HepG2 cells at 1 to 10 uM by beta-galactosidase reporter gene assay; type: cell-based; how it was run: as §4
[8] = target: T2, G-protein coupled bile acid receptor 1 (Homo sapiens); assay: Transactivation of human GP-BAR1 transfected in HEK293T cells assessed as induction of intracellular cAMP production at 10 uM after 18 hrs by luciferase reporter gene assay relative to TLCA; type: functional, cell-based; conditions: HEK-293T; how it was run: as §1
[9] = target: T1, Bile acid receptor (Homo sapiens); assay: Transactivation of human FXR transfected in human HepG2 cells at 10 uM by beta-galactosidase reporter gene assay relative to CDCA; type: cell-based; conditions: in the assay text read “luciferase reporter gene assay” for “beta-galactosidase reporter gene assay”
How it was run: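 HepG2 cells transfected with human FXR, RXR, β-gal and hsp27 IR1-luciferase reporter. 24 h post-transfection, stimulated 18 h at 10 μM, with CDCA 10 μM as positive control. Luciferase RLU divided by β-galactosidase activity; mean ± standard error.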

[10] = target: T5, G-protein coupled bile acid receptor 1 (Homo sapiens, UniProt Q8TDU6); assay: Transactivation of human GP-BAR1 transfected in HEK293T cells assessed as induction of intracellular cAMP production after 18 hrs by cAMP responsive element containing luciferase reporter gene assay; type: functional, cell-based, HEK-293T
T5 sequence (Q8TDU6 whole entry): T2 sequence (whole entry)
How it was run: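 Concentration–response in GP-BAR1/CRE-luciferase transfected HEK-293T: 0.1, 1 and 10 μM for 18 h, with TLCA 10 μM positive control. Renilla-normalized luciferase used to calculate EC50.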

Bile acid receptor = target: T6, Bile acid receptor (Homo sapiens, UniProt Q96RI1); assay: Transactivation of human FXR transfected in human HepG2 cells by beta-galactosidase reporter gene assay; type: cell-based
T6 sequence (Q96RI1 whole entry): T1 sequence (whole entry)
How it was run: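 FXR/RXR/β-gal/IR1-luciferase transfected HepG2 cells treated with 0.01, 0.1, 1 and 10 μM; CDCA 10 μM positive control. β-gal-normalized luciferase used to calculate EC50.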

Structure (SMILES)	Activity (HEK-293T)	Activity [1]	further results
C[C@H](CCCO)[C@H]1CC[C@H]2[C@@H]3[C@@H](O)C[C@@H]4C[C@H](OS(=O)(=O)O)CC[C@]4(C)[C@H]3CC[C@]12C	inactive	inactive	–
C[C@H](CCCOS(=O)(=O)O)[C@H]1CC[C@H]2[C@@H]3[C@H](OS(=O)(=O)O)C[C@@H]4C[C@H](OS(=O)(=O)O)CC[C@]4(C)[C@H]3CC[C@]12C	inactive	inactive	–
C[C@H](CCCOS(=O)(=O)O)[C@H]1CC[C@H]2[C@@H]3[C@@H](OS(=O)(=O)O)C[C@@H]4C[C@H](OS(=O)(=O)O)CC[C@]4(C)[C@H]3CC[C@]12C	inactive	inactive	–
C[C@H](CCCOS(=O)(=O)O)[C@H]1CC[C@H]2[C@@H]3[C@H](O)C[C@@H]4C[C@H](O)CC[C@]4(C)[C@H]3CC[C@]12C	inactive	inactive	–
C[C@H](CCC(=O)NCCOS(=O)(=O)O)[C@H]1CC[C@H]2[C@@H]3CC[C@@H]4C[C@H](O)CC[C@]4(C)[C@H]3CC[C@]12C	–	–	Activity [2]: Active; Activity [3]: Active; Activity [4]: Active
C[C@H](CCCCCOS(=O)(=O)O)[C@H]1CC[C@H]2[C@@H]3[C@H](OS(=O)(=O)O)C[C@@H]4C[C@H](OS(=O)(=O)O)CC[C@]4(C)[C@H]3CC[C@]12C	inactive	inactive	–
C[C@H](CCCCCOS(=O)(=O)O)[C@H]1CC[C@H]2[C@@H]3[C@@H](OS(=O)(=O)O)C[C@@H]4C[C@H](OS(=O)(=O)O)CC[C@]4(C)[C@H]3CC[C@]12C	inactive	inactive	–
CC[C@H]1[C@@H](O)[C@@H]2[C@H](CC[C@]3(C)[C@@H]([C@H](C)CCC(=O)O)CC[C@@H]23)[C@@]2(C)CC[C@@H](O)C[C@@H]12	inactive	–	Activity [3]: Active; Activity [5]: Active; Activity [6]: Active; Activity [4]: Active; Activity (Hepatocyte): inactive
C[C@H](CCC(=O)O)[C@H]1CC[C@H]2[C@@H]3[C@H](O)C[C@@H]4C[C@H](O)CC[C@]4(C)[C@H]3CC[C@]12C	inactive	–	–
CC[C@H]1[C@@H](OS(=O)(=O)O)[C@@H]2[C@H](CC[C@]3(C)[C@@H]([C@H](C)CCOS(=O)(=O)O)CC[C@@H]23)[C@@]2(C)CC[C@@H](OS(=O)(=O)O)C[C@@H]12	inactive	inactive	–
CC[C@H]1[C@@H](OS(=O)(=O)O)[C@@H]2[C@H](CC[C@]3(C)[C@@H]([C@H](C)CCCOS(=O)(=O)O)CC[C@@H]23)[C@@]2(C)CC[C@@H](OS(=O)(=O)O)C[C@@H]12	inactive	inactive	–
C[C@H](CCCCCOS(=O)(=O)O)[C@H]1CC[C@H]2[C@@H]3[C@H](O)C[C@@H]4C[C@H](O)CC[C@]4(C)[C@H]3CC[C@]12C	inactive	–	Activity [2]: Active; Activity [6]: Active
C[C@H](CCCCCOS(=O)(=O)O)[C@H]1CC[C@H]2[C@@H]3[C@@H](O)C[C@@H]4C[C@H](O)CC[C@]4(C)[C@H]3CC[C@]12C	inactive	inactive	–
C=C[C@@]1(C)CC(=O)[C@]2(O)[C@@]3(C)[C@@H](O)CCC(C)(C)[C@@H]3[C@H](O)[C@H](OC(C)=O)[C@@]2(C)O1	Active	–	–
C[C@H](CCCOS(=O)(=O)O)[C@H]1CC[C@H]2[C@@H]3[C@@H](O)C[C@@H]4C[C@H](O)CC[C@]4(C)[C@H]3CC[C@]12C	inactive	inactive	–
C[C@H](CCCCCOS(=O)(=O)O)[C@H]1CC[C@H]2[C@@H]3[C@@H](O)C[C@@H]4C[C@H](OS(=O)(=O)O)CC[C@]4(C)[C@H]3CC[C@]12C	inactive	inactive	–
CC[C@H]1[C@@H](O)[C@@H]2[C@H](CC[C@]3(C)[C@@H]([C@H](C)CCOS(=O)(=O)O)CC[C@@H]23)[C@@]2(C)CC[C@@H](O)C[C@@H]12	inactive	–	Activity [7]: Active
C[C@H](CCCOS(=O)(=O)O)[C@H]1CC[C@H]2[C@@H]3[C@@H](O)C[C@@H]4C[C@H](OS(=O)(=O)O)CC[C@]4(C)[C@H]3CC[C@]12C	inactive	inactive	–
CC[C@H]1[C@@H](O)[C@@H]2[C@H](CC[C@]3(C)[C@@H]([C@H](C)CCCOS(=O)(=O)O)CC[C@@H]23)[C@@]2(C)CC[C@@H](O)C[C@@H]12	inactive	–	Efficacy [8]: 112%; Activity [3]: Active; Activity [5]: Active; Efficacy [9]: 852%; EC50 [10]: 200 nM; EC50 (Bile acid receptor): 1000 nM; Activity [4]: Active; Activity (Hepatocyte): inactive
